This is a sample that favours compounds with a hit; in the whole collection about 2.2% have one here.
PGC1a acetyl inh = lowers PGC1a acetylation signal in U2OS cells; inhibition, % at 15.6 µM; AlphaScreen anti-acetyl-lysine; with virally co-expressed GCN5 acetyltransferase; 350,000 tested, 0.17% active; AID 651687;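 active = every replicate shows inhibition of at least 40%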;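 also: 0% = neutral control wells and 100% = positive control wells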
SIRT5 block = inhibitors of human sirtuin-5 desuccinylase | inhibition, % at 15 µM | 330,000 tested, 1.1% active | Q9NXA8 | AID 652115 | Purified SirT5, succinyl-peptide AMC, trypsin-coupled fluorescence; in the data active = inhibition above about 15%
FGF22 binding = shifts melting point of recombinant human FGF22. Q9HCT0. recombinant FGF22 thermal shift, SYPRO orange fluorescence; percent of sucrose octasulfate shift, DMSO zero. activity (Tm shift, normalised), % at 9.99 µM. 340,000 tested, 1.5% active. AID 651658;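 active = mean Tm shift, scaled 0 neutral to 100 positive control, at about 1.3% or above, every replicate too, limit read from the data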
FN deposition inh = fibronectin deposition inhibition; AH1F fibroblasts, Alexa488-fibronectin deposition fluorescence, overnight; inhibition, % at 12.6 µM; 350,000 tested, 0.086% active; AID 743247;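 active = mean inhibition across replicates of 30% or more, regardless of how many single replicates reach that level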;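 also: positive control wells lacked labelled fibronectin entirely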
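Assay system: AH1F fibroblast monolayer, labelled fibronectin deposition. Amount: 10000 cells per well. Also added: labelled fibronectin 24 nM. Compound: single-point pinned compound. Incubation: cell attachment 1 h, compound and FN exposure overnight. Detection: fluorescence after three HBSS washes, excitation 485 nm, emission 525 nm. Read-out: inhibition of fibronectin deposition signal.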
ERAP1 HTS inh = inhibitors of human ERAP1 aminopeptidase | AID 652197 | recombinant ERAP1, Leu-AMC fluorescence, 60 min | inhibition, % at 10.7 µM | Q9NZ08 | 340,000 tested, 0.15% active;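 active = mean replicate inhibition of at least 30%, or all replicates individually reaching that 30% level; inactive = mean below 30% and not every replicate reaching it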;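 also: 0% = neutral control wells and 100% = L-leucinethiol positive control wells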
* = called active by the depositor; · = no result shown.

SMILES	PGC1a acetyl inh	SIRT5 block	FGF22 binding	FN deposition inh	ERAP1 HTS inh
COc1cccc2c1OCC(C(=O)O)C2 (stereo not given)	25	-1	43*	-2	3
CS(=O)(=O)N(CC(=O)Nc1ccccc1C(=O)N1CCCC1)c1cccc([N+](=O)[O-])c1	·	-3	0	6	-3
COc1ccc(S(=O)(=O)N(C)C[C@@H]2OCCCC[C@H](C)Oc3ccc(NS(=O)(=O)c4cccs4)cc3C(=O)N([C@@H](C)CO)C[C@H]2C)cc1	-5	19*	0	·	2
O=C(CSc1n[nH]c(-c2ccccc2)n1)NCc1cccc(C(=O)O)c1	9	-2	43*	-1	2
C[C@@H]1C=CCCO[C@]12C(=O)N(Cc1ccccc1C(F)(F)F)c1ccccc12	·	18*	0	-1	0
CC(=O)N(c1cccc(C)c1)S(=O)(=O)c1ccc(Cl)cc1	53*	-4	0	·	2
O=C(Nc1ccc(S(=O)(=O)N2CCCCC2c2cccnc2)cc1)c1c(F)cccc1F (stereo not given)	·	1	44*	4	-2
O=C(Nc1ccccc1)c1[nH]ncc1[N+](=O)[O-]	7	·	·	·	·
COc1ccc(NC(=S)N2CCC(C(=O)c3ccc(F)cc3)CC2)c(OC)c1	·	25*	-1	·	-1
CCC(=O)Nc1ccc2c(c1)C(=O)N(C)[C@H]1CC[C@H](CC(=O)N3CCc4ccccc4C3)O[C@H]1CO2	-3	-9	0	-15	0
CC(C)OC(=O)C1CC(C)(O)C(=O)C(C(=O)OC(C)C)C1c1ccc([N+](=O)[O-])cc1 (stereo not given)	·	-6	43*	-1	1
CNC(=O)C[C@H]1CC[C@H]2[C@@H](COc3ccc(NC(=O)c4cc(F)cc(F)c4)cc3C(=O)N2C)O1	-1	5	0	-5	5
Cc1c(/C=N/NC(=O)c2cccnc2)cc(C#N)n1C	·	-1	43*	-5	4
CCC(C)(C)NC(=O)C(OC(=O)c1ccco1)c1ccccc1OC (stereo not given)	-13	·	·	31*	·
O=c1c2ccccc2sn1-c1ccccc1F	·	-14	0	-8	7
C/C(CC(=O)Nc1ccccc1Cl)=N\NC(=O)C(=O)NCCO	10	0	0	6	-1
O=C(Cn1cc(Br)ccc1=O)Nc1ccc2c(c1)OCO2	11	5	0	2	0
O=C(CCN1CCCCC1)NCC[C@@H]1CC[C@@H](NC(=O)C2CCC2)[C@@H](CO)O1	9	0	0	·	-2
CC(C)NC(=O)Nc1ccc2c(c1)C(=O)N([C@@H](C)CO)C[C@H](C)[C@H](CN(C)S(=O)(=O)c1ccc(F)cc1)OCCCC[C@@H](C)O2	2	2	0	·	-2
C[N+]12CCCCC1C(COC(=O)c1ccc3c(c1)OCO3)CCC2 (stereo not given)	-36	0	·	-5	31*
Cc1ccc2nc(N3C(=O)C(O)=C(C(=O)c4ccc(C)o4)C3c3ccc(O)cc3)sc2c1 (stereo not given)	1	22*	·	-7	5
CC(/C=C1\SC(=S)N(CCC(=O)Nc2cccc(C(=O)O)c2)C1=O)=C\c1ccccc1	·	14	0	7	-5
COc1ccc(NC(=O)N(C)C[C@@H]2OCCCC[C@@H](C)Oc3ccc(NS(=O)(=O)c4cn(C)cn4)cc3C(=O)N([C@H](C)CO)C[C@H]2C)cc1	10	2	1	·	-2
COc1ccc(NC(=O)N(C)C[C@@H]2Oc3cc(C#CCC(C)C)ccc3S(=O)(=O)N([C@H](C)CO)C[C@@H]2C)cc1	-16	31*	0	·	0
Cc1ccccc1-c1ccc([C@H]2[C@H]3CN(C(=O)Cc4ccccn4)CC(=O)N3[C@H]2CO)cc1	11	3	-1	·	-2
SMILES	PGC1a acetyl inh	SIRT5 block	FGF22 binding	FN deposition inh	ERAP1 HTS inh
C[C@H]1CN([C@@H](C)CO)C(=O)c2cc(NC(=O)Cc3ccccc3)ccc2O[C@@H]1CN(C)C(=O)Nc1ccc(C(F)(F)F)cc1	-3	5	·	·	-1
C/C(=N\NC(=S)NCc1ccccc1)c1ccccc1	-12	-3	0	-7	4
O=Cc1ccc(N2CCCCC2)cc1	-4	-1	0	-1	-2
O=S(=O)(c1ccc(F)cc1)N1CCCCN2[C@H](C1)[C@@H](c1ccc(-c3ccccc3F)cc1)[C@@H]2CO	-1	14	0	·	0
O=C(C1CCOCC1)N1C[C@H]2[C@@H](c3ccccc31)[C@@H](CO)N2Cc1ccc(Cl)cc1	7	2	0	·	-1
COCCNC(=O)C[C@@H]1CC[C@@H]2[C@H](COC[C@H](O)CN2S(=O)(=O)c2ccccc2C)O1	-3	2	0	7	-2

High-throughput results from PubChem BioAssay.
